The entries come from a sample that favours hits as a whole.
Diaphorase inh = inhibits diaphorase or chemically oxidizes, flagging diaphorase assay artifacts; diaphorase resazurin-to-resorufin fluorescence, NADH, 16 min; bacterial (C. kluyveri) enzyme, not human; inhibition, % at 20 µM; 0.69% of 190,000 active; AID 1217;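 active = primary screen inhibition at 20 µM above a set limit, cut at about 50% in these data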;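 note: plate controls were DMSO with full reaction for no effect and wells lacking NADH for full effect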
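Test system: Clostridium kluyveri diaphorase enzyme / Quantity: diaphorase at 0.14 U/mL in enzyme working solution / Incubation: 16-min room-temperature incubation before reading / Benchmarks: NADH-free wells as positive control, DMSO-only neutral wells / Signal: resorufin fluorescence 544/590 nm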
Redox H2O2 prof = compounds producing H2O2 with reducing agent – biochemical, NIH compound library profiling, artefact control for MLSCN library redox annotation, primary screen. activation, % at 10 µM. 0.03% of 200,000 active. DTT-dependent redox cycling H2O2, phenol red/HRP absorbance; 100% = 100 µM peroxide control, 0% = buffer;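 active = activation of at least 50% relative to the plate's high and low controls in the primary single-dose screen; inactive = activation below 50%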;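 note: compound incubated with DTT at 0.8 mM final as the reducing agent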
Lmaj promast = reduces viability of Leishmania major promastigotes. 9% of 200,000 active. resazurin fluorescence viability. inhibition, % at 10 µM;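 note: promastigotes grown with compound for 44 hours at 28 °C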
Diaphorase act = counter-screen for diaphorase-based assays: diaphorase activators and chemical reducers | Diaphorase/resazurin coupled assay, resorufin fluorescence, 16 min; stronger effect = higher value; 1 = vehicle wells, 0 = NADH-free wells | activation factor at 20 µM | 0.005% of 190,000 active;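 active = diaphorase activity raised at least twofold by the compound at 20 µM; inactive = activation factor below 2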
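Test system: Clostridium kluyveri diaphorase, purified enzyme. Buffer or medium: 50 mM HEPES pH 7.4 buffer plus MgCl2 and Tween 20. Also added: 0.114 mM NADH and 0.1 mM resazurin, final amounts. Dosing: compound 20 µM once, DMSO 1%. Schedule: 16 min enzyme reaction, ambient temperature. Detection: fluorescence of resorufin, 544 nm excitation, 590 nm emission.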
G6PDH counter = counter-screen for G6PDH assay hits: L. mesenteroides G6PDH inhibition; 0.12% of 200,000 active; inhibition, % at 5 µM; AID 1020; Purified L. mesenteroides G6PDH, diaphorase/resazurin coupled fluorescence, 45 min
PfG6PD inh = PfG6PD (Plasmodium falciparum) enzyme inhibition; PfGluPho enzyme, NADPH resazurin-diaphorase fluorescence; inhibition, % at 20 µM; 0.78% of 350,000 active; AID 504690;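 active = inhibition reaching at least a set limit at 20 µM in the primary screen, cut at about 59% in these data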;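 note: 0% = DMSO wells with substrate and 100% = DMSO wells lacking glucose-6-phosphate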
Starred values were filed as active, the others as inactive; nt = not tested or not shown. Cut-off read from the data, not from the text of the source, unless noted: active = inhibition above about 50%; inactive = the rest.

SMILES	Diaphorase inh	Redox H2O2 prof	Lmaj promast	Diaphorase act	G6PDH counter	PfG6PD inh
O=S(=O)(Cc1ccccc1)NCC1CCCN(Cc2ccc(F)c(F)c2)C1 (stereo not drawn)	2.9	-0.1	89.8*	1	8.5	-3.6
COc1ccc(CN(Cc2ccccn2)S(=O)(=O)c2ccc(-n3cnnn3)c(OC)c2)cc1	24.5	-0.5	79.8*	0.8	4.2	4.5
CN1CCN(CCCN(Cc2cccs2)C(=S)Nc2ccc(Cl)cc2)CC1	6.8	0.4	18.5	0.9	5.0	-0.1
Cc1ccc(CN2CCN(/N=C/c3ccc(C(F)(F)F)cc3)CC2)cc1	14.4	-0.2	37.4	0.9	-9.0	28.2
CC1(C)CC(=O)c2sc(NC(=O)CCS(=O)(=O)c3ccccc3)nc2C1	-2.7	-0.5	77.8*	1	22.9	-4.8
CN(C(=O)/C=C/c1ccc([N+](=O)[O-])s1)c1ccccc1	-7.0	-0.8	97.8*	1.1	-2.3	-5.7
CC1CCCN(CCOc2ccc3ccccc3c2Br)C1 (stereo not drawn)	14.8	-0.5	87.8*	0.9	0.3	16.6
CCC(CO)NCc1ccc(-c2ccccc2)cc1 (stereo not drawn)	17.4	0.6	88.6*	0.8	-2.2	-2.6
O=C(NCc1ccc(Cl)cc1)C(=O)NCC(c1cccnc1)N1CCN(c2ccc(F)cc2)CC1 (stereo not drawn)	27.5	-2.0	94.0*	0.7	-3.7	-9.2
COc1ccc(C(=O)/C=C/c2ccccc2OC)c(OC(=O)c2ccc([N+](=O)[O-])cc2)c1	nt	-2.7	56.3*	nt	nt	21.0
CC(C)[C@@H](C(=O)N1CCNCC1)n1cc(CCO)nn1	-6.3	0.0	-3.3	1.1	5.3	6.5
COCCNC(=O)/C(C#N)=C/C(C)=C/c1ccccc1	7.1	nt	73.5*	0.9	0.2	11.4
CCCCCCC(=O)Nc1nc(C)c(-c2csc(Nc3ccccc3OC)n2)s1	-4.1	-3.4	55.2*	1	4.9	26.8
CN(C)c1cc[n+](CC(=O)c2ccc(-c3ccccc3)cc2)cc1	-2.5	-0.3	100.1*	1	1.5	0.5
O=C(CSc1cccc[n+]1[O-])N1CCCCCC1	4.2	-1.2	-4.1	1	-0.2	-0.8
CCC(C)NS(=O)(=O)c1ccc(S(=O)(=O)N(CC(=O)Nc2ccccc2)CC2CCCO2)cc1 (stereo not drawn)	19.2	-0.1	59.9*	0.8	-4.5	1.0
Cc1ccc(S(=O)(=O)NN=Cc2ccco2)cc1	nt	nt	nt	nt	nt	-9.7
CC(C)(C)c1ccc(OCCON2C(=O)CCC2=O)c(Cl)c1	6.0	0.2	-1.9	0.9	2.4	-0.8
CCN(CC)S(=O)(=O)c1cccc(-n2c(O)c(C=Nc3ccccc3C(=O)O)c3ccccc3c2=O)c1	nt	nt	nt	nt	nt	-27.2
CC(=O)Nc1nc2ccccc2n1CCOc1ccccc1	-2.5	0.5	34.7	1	-3.2	-1.7
Cn1c(/C=N/c2nc3ccccc3[nH]2)nc2ccccc21	4.7	0.8	100.4*	1	6.3	2.0
CNc1nc(-c2ccccn2)nnc1-c1ccccc1	20.0	0.8	98.7*	0.8	3.3	-11.4
O=C(CCSc1nc2ccccc2s1)N/N=C/c1c(O)ccc2ccccc12	5.3	0.1	58.1*	0.9	-2.6	-16.8
CN(c1ccccc1)S(=O)(=O)c1cccc(NC(=O)Cn2cnc3ccccc3c2=O)c1	19.2	0.4	97.8*	0.8	7.1	15.3
Cc1c(C)c(C)c(CO/N=C/c2cccs2)c(C)c1C	nt	nt	nt	nt	nt	0.4
SMILES	Diaphorase inh	Redox H2O2 prof	Lmaj promast	Diaphorase act	G6PDH counter	PfG6PD inh
O=C(/C=C/c1ccc(Cl)cc1Cl)N(Cc1ccccc1)C1CCS(=O)(=O)C1 (stereo not drawn)	14.7	0.1	84.1*	0.9	9.6	14.8
CC(=O)O[C@@]1(C)C[C@@H](O)[C@]2(O)C=CO[C@@H](O[C@@H]3O[C@H](CO)[C@@H](O)[C@H](O)[C@H]3O)[C@@H]21	nt	nt	nt	nt	nt	-9.1
O=c1c(Cl)c(NCc2ccco2)cnn1C12CC3CC(CC(C3)C1)C2	13.8	-0.2	3.8	0.9	6.7	5.0
Cc1ccc(OCCn2c(C3CC(=O)N(Cc4ccccc4)C3)nc3ccccc32)cc1 (stereo not drawn)	17.4	-2.2	91.5*	0.8	-18.7	16.1
CC(=O)Nc1ccc(NC(=O)c2ccc(C3SCC(=O)N3CCc3ccccc3)cc2)cc1 (stereo not drawn)	17.1	0.5	45.3	0.8	3.6	15.9
c1ccc(C(Cc2nc(-c3cccnc3)no2)c2ccccc2)cc1	24.5	1.4	6.1	0.8	-0.3	1.6
Cc1ccc(OCC(=O)NNC(=O)c2ccoc2C)c(Br)c1	1.8	0.2	72.3*	1	12.5	6.6
Cc1cc(C(=O)c2ccc3ccccc3c2)c(C)o1	nt	nt	nt	nt	nt	16.0
Cc1ccc(C)c(N2CCN(CCCNC(=O)Cn3cccc3C(=O)c3ccccc3C)CC2)c1	5.7	-1.1	92.6*	0.9	8.7	14.8
O=C(NC1CC1)C1CCN(C2CCN(C(=O)/C=C/c3cccs3)CC2)CC1	-6.4	0.0	87.5*	1.1	2.6	1.2
CN(C)c1ccc(/C=C/C(=O)c2ccccc2)cc1[N+](=O)[O-]	16.1	0.0	99.8*	0.8	-5.4	0.7
CCCN(CCC)c1nc(C#N)nc(N(CCC)CCC)n1	13.6	-1.0	7.5	0.9	8.8	1.6
BrC(=C\c1ccccc1)/C=N/N1CCN(Cc2ccccc2)CC1	18.1	-1.3	53.4*	0.8	-34.0	15.6
CC(=O)c1cccc(N(CC(=O)Nc2ccccc2C(=O)N2CCCC2)S(C)(=O)=O)c1	nt	nt	nt	nt	nt	0.5
CCOC(=O)C1=C(O)c2ccccc2C(=O)/C1=C\c1ccc(C)cc1	48.6	0.1	-4.5	0.5	50.9*	95.7*
Cc1nonc1C(=O)N/N=C/c1ccc([N+](=O)[O-])o1	27.5	-2.5	93.6*	0.7	11.9	15.2
O=C1/C(=C\c2ccncc2)SC(=S)N1C1CCCCC1	-5.1	-0.3	65.2*	1.1	-4.2	-7.0
O=C1/C(=C/c2ccc(O)cc2)COc2ccccc21	nt	nt	nt	nt	nt	-21.8
COc1ccc(CNC(=O)c2ccc(CS(=O)(=O)Cc3ccccc3F)o2)cc1	-3.5	-0.1	10.1	1	12.2	-5.5
Cc1cc(C)cc(N(C(=O)c2nsc(Cl)c2Cl)C(C(=O)NC2CCCC2)c2ccc(O)cc2)c1 (stereo not drawn)	22.8	-0.7	71.0*	0.8	14.1	5.4
O=C(NCCN1CCOCC1)c1cn(CCc2ccccc2)nn1	15.9	-1.3	-2.6	0.8	-6.4	-8.3
CCCn1c(NC(=O)CCS(=O)(=O)c2ccc(C)cc2)nc2ccccc21	nt	nt	nt	nt	nt	14.9
Cc1ccc(NC(=O)CSCC(=O)OCc2cc(=O)oc3cc(O)ccc23)c(C)c1	nt	nt	nt	nt	nt	-1.0
COC(=O)CSc1ccc(S(=O)(=O)N2CCCCCC2)cc1[N+](=O)[O-]	-12.5	-1.9	9.6	1.1	-4.2	-10.2
Cc1ccccc1C(=O)c1cccn1CC(=O)NCCCN1CCCCC1	nt	nt	nt	nt	nt	-5.9

Source: PubChem
